Experimental findings from ChEMBL document CHEMBL1125037, “Synthesis and antihypertensive activity of 4-(1,2-dihydro-2-oxo-1-pyridyl)-2H-1-benzopyrans and related compounds, new potassium channel activators” (1990) are described below.

Molecules are shown by their SMILES.

One test relates to Rattus norvegicus. Kind of test: Antihypertensive effect after 1 mg/kg (po) administration in conscious spontaneously hypertensive rat (over a time period of 0-210 minutes). The format is functional. An outline of the steps: (§1)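 Male Okamoto-strain SHR (280-330 g, blood pressure >180 mmHg), conscious and unrestrained, given 1 mg/kg orally as a screening dose. Mean arterial pressure was recorded directly and continuously via an aortic catheter from 1 h before to 3.5 h after dosing. The effect is the mean of the maximum individual changes over 3.5 h; N ≥ 3.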
`CC1(C)Oc2ccc(C#N)cc2C(n2ccc(=O)cc2)[C@@H]1O` (some centres not stated): the “Max fall in blood pressure” value was 21 mmHg.
Take `CC1(C)Oc2ccc(C#N)cc2C(n2ccccc2=O)C1=O` (configuration not stated): the “Max fall in blood pressure” value worked out at 20 mmHg.
`CC1(C)Oc2ccc(C#N)cc2[C@H](n2ccccc2=O)[C@@H]1O`: the “Max fall in blood pressure” value came to 26 mmHg.
Still for that read-out and setting: as for `CC1(C)Oc2ccc(C#N)cc2[C@@H](n2cc([N+](=O)[O-])ccc2=O)[C@@H]1O`, the figure is 23 mmHg; as for `CC1(C)C=C(n2cc(Cl)ccc2=O)c2cc(C#N)ccc2O1`, 23 mmHg.
With `CC1(C)Oc2ccc(/C=C/C#N)cc2[C@@H](n2ccccc2=O)[C@@H]1O`, the “Max fall in blood pressure” value stood at 25 mmHg.
Turning to `CC1(C)Oc2ccc(C#N)cc2[C@@H](n2cc(N)ccc2=O)[C@@H]1O`, the “Max fall in blood pressure” value is given as 34 mmHg.
Same read-out and setting: as for `N#Cc1ccc2c(c1)C(n1ccccc1=O)=CC1(CCCC1)O2`, the figure is 26 mmHg; as for `CC1(C)C=C(n2ccccc2=O)c2cc(C(=N)S)ccc2O1`, 23 mmHg.
Same read-out and setting: as for `CC1(C)Oc2ccc(C#N)cc2[C@@H](n2cccc(C(=O)O)c2=O)[C@@H]1O`, the figure is 24 mmHg.
For the compound `COC(=O)c1ccc2c(c1)[C@@H](n1ccccc1=O)[C@H](O)C(C)(C)O2`, the “Max fall in blood pressure” value turned out to be 49 mmHg.
Turning to `CC(=O)OC1=C(n2ccccc2=O)c2cc(C#N)ccc2OC1(C)C`, the “Max fall in blood pressure” value is listed as 21 mmHg.
Regarding `CC1(C)Oc2ccc(C(=N)S)cc2C(N2CCCC2=O)[C@@H]1O` (some centres not stated), the “Max fall in blood pressure” value came out at 22 mmHg.
As to `COC1=C(n2ccccc2=O)c2cc(C#N)ccc2OC1(C)C`, the “Max fall in blood pressure” value was 22 mmHg.
Regarding `CC1(C)Oc2ccc(-c3ccncc3)cc2C(N2CCCC2=O)[C@@H]1O` (some centres not stated), the “Max fall in blood pressure” value is reported as 20 mmHg.
On to `CC1(C)C=C(n2cc([N+](=O)[O-])ccc2=O)c2cc(C#N)ccc2O1`, for which the “Max fall in blood pressure” value was 27 mmHg.
Same read-out and setting: the figure for `CC1(C)C=C(n2ccc(=O)[nH]c2=O)c2cc(C#N)ccc2O1` is 23 mmHg; for `CC1(C)Oc2ccc(C#N)cc2C(N2CCCCS2(=O)=O)[C@@H]1O` (some centres not stated) it is 30 mmHg.
As to `CC1(C)Oc2ccc(C#N)cc2C(n2ncc3ccccc3c2=O)[C@@H]1O` (some centres not stated), the “Max fall in blood pressure” value is recorded as 38 mmHg.
On to `CC1(C)Oc2ccc(C#N)cc2[C@@H](n2cc(Cl)ccc2=O)[C@@H]1O`, for which the “Max fall in blood pressure” value is 37 mmHg.
As for `CC1(C)Oc2ccc(/N=C/c3ccc([N+](=O)[O-])cc3)cc2C(N2CCCC2=O)[C@@H]1O` (some centres not stated), the “Max fall in blood pressure” value was found to be 26 mmHg.
The same measure, in the same setting: the figure for `CC1(C)C=C(n2ccc(=O)cc2)c2cc(C#N)ccc2O1` is 48 mmHg; for `CC1(C)Oc2ccc(C#N)cc2C(n2ccc(=O)nc2)[C@@H]1O` (some centres not stated) it is 18 mmHg; for `CC1(C)C=C(n2ncccc2=O)c2cc(C#N)ccc2O1` it is 23 mmHg.
Still for that read-out and setting: as for `CC1(C)Oc2ccc(C#N)cc2C(n2cccnc2=O)[C@@H]1O` (some centres not stated), the figure is 20 mmHg; as for `CC(=O)c1ccc2c(c1)[C@@H](n1ccccc1=O)[C@H](O)C(C)(C)O2`, 38 mmHg; as for `CC1(C)Oc2ccc(-c3ccncc3)cc2[C@@H](n2ccccc2=O)[C@@H]1O`, 24 mmHg.
As for `CC1(C)C=C(N2CCCCS2(=O)=O)c2cc(C#N)ccc2O1`, the “Max fall in blood pressure” value was found to be 25 mmHg.
The same measure, in the same setting: the figure for `CCOC(=O)c1ccc(=O)n(C2c3cc(C#N)ccc3OC(C)(C)[C@H]2O)n1` (some centres not stated) is 24 mmHg.
On to `CC(=O)Nc1cccn([C@@H]2c3cc(C#N)ccc3OC(C)(C)[C@H]2O)c1=O`, for which the “Max fall in blood pressure” value is recorded as 22 mmHg.
On the same count and under the same terms, as for `CC1(C)C=C(n2ccccc2=O)c2cc(C=O)ccc2O1`, the figure is 35 mmHg; as for `CC1(C)Oc2ccc(C#N)cc2C(n2ccc3ccccc3c2=O)[C@@H]1O` (some centres not stated), 24 mmHg; as for `CC1(C)Oc2ccc(C#N)cc2C(n2cnccc2=O)[C@@H]1O` (some centres not stated), 19 mmHg.
Still for that read-out and setting: as for `O=c1ccccn1C1=CC2(CCCCC2)Oc2ccc([N+](=O)[O-])cc21`, the figure is 22 mmHg.

A further test deals with Rattus norvegicus. As to the kind of experiment: Antihypertensive effect after 1 mg/kg (po) administration in conscious spontaneously hypertensive rat (over a time period of 0-210 min). Details: dose 1 mg/kg. The format is functional, organism-based. In outline:
as §1
On to `CC1(C)Oc2ccc(C#N)cc2[C@@H](n2cc(Cl)cc(Cl)c2=O)[C@@H]1O`, for which the “Max fall in blood pressure” value is “Not significant”.
In the case of `O=c1ccccn1[C@@H]1c2cc([N+](=O)[O-])ccc2OC2(CCCCC2)[C@H]1O`, the “Max fall in blood pressure” value is “Not significant”.
On to `CC1(C)CC(n2ccc(=O)cc2)c2cc(C#N)ccc2O1` (configuration not stated), for which the “Max fall in blood pressure” value is “Not significant”.
For `N#Cc1ccc2c(c1)[C@@H](n1ccccc1=O)[C@H](O)C1(CCCC1)O2`, the “Max fall in blood pressure” value was “Not significant”.
Turning to `CC(=O)Nc1ccc(=O)n([C@@H]2c3cc(C#N)ccc3OC(C)(C)[C@H]2O)c1`, the “Max fall in blood pressure” value is “Not significant”.
`N#Cc1ccc2c(c1)C(n1ccccc1=O)=CC1(CCCCC1)O2`: the “Max fall in blood pressure” value was “Not significant”.
For `CC1(C)Oc2ccc(-c3nc4ccc[nH]c-4n3)cc2C(N2CCCC2=O)[C@@H]1O` (some centres not stated), the “Max fall in blood pressure” value is “Not significant”.
Turning to `CC1(C)Oc2ccc(C#N)cc2[C@@H](n2cccc([N+](=O)[O-])c2=O)[C@@H]1O`, the “Max fall in blood pressure” value is “Not significant”.
Still for that read-out and setting: the entry for `COC(=O)c1ccc2c(c1)C(n1ccccc1=O)C(=O)C(C)(C)O2` (configuration not stated) is “Not significant”.
On the same count and under the same terms, the entry for `CC1(C)Oc2ccc(Br)cc2[C@@H](n2ccccc2=O)[C@@H]1O` is “Not significant”; for `CC1(C)Oc2ccc(C(=N)S)cc2[C@@H](n2ccccc2=O)[C@@H]1O` it is “Not significant”; for `CC1(C)Oc2ccc(NC(=N)S)cc2C(N2CCCC2=O)[C@@H]1O` (some centres not stated) it is “Not significant”.
Consider `CC1(C)C=C(n2cc(Cl)c(=O)c(Cl)c2)c2cc(C#N)ccc2O1`, for which the “Max fall in blood pressure” value is “Not significant”.
As to `CC1(C)Oc2ccc(-c3nc4ccccc4[nH]3)cc2C(N2CCCC2=O)[C@@H]1O` (some centres not stated), the “Max fall in blood pressure” value was “Not significant”.
Take `COc1cccn([C@@H]2c3cc(C#N)ccc3OC(C)(C)[C@H]2O)c1=O`: the “Max fall in blood pressure” value is “Not significant”.
Regarding `CC1(C)C=C(n2ccc(OCc3ccccc3)cc2=O)c2cc(C#N)ccc2O1`, the “Max fall in blood pressure” value is “Not significant”.
As to `CC1(C)Oc2ccc(C#N)cc2[C@@H](N2CCCCC2=N)[C@@H]1O`, the “Max fall in blood pressure” value was “Not significant”.
Same read-out and setting: as for `N#Cc1ccc2c(c1)[C@@H](n1ccccc1=O)[C@H](O)C1(CCCCC1)O2`, the entry is “Not significant”; as for `Cc1coc(-c2ccc3c(c2)C(N2CCCC2=O)[C@H](O)C(C)(C)O3)n1` (some centres not stated), “Not significant”; as for `CC1(C)Oc2ccc(C3=NCCN3)cc2C(N2CCCC2=O)[C@@H]1O` (some centres not stated), “Not significant”.
`CC1(C)C=C(n2ccccc2=O)c2cc(-c3ccncc3)ccc2O1`: the “Max fall in blood pressure” value is “Not significant”.
Turning to `CC1(C)Oc2ccc(C#N)cc2C(n2ccc(=O)[nH]c2=O)[C@@H]1O` (some centres not stated), the “Max fall in blood pressure” value is “Not significant”.
With `CN(C)c1cccn([C@@H]2c3cc(C#N)ccc3OC(C)(C)[C@H]2O)c1=O`, the “Max fall in blood pressure” value is “Not significant”.
On to `CCOc1ccn([C@@H]2c3cc(C#N)ccc3OC(C)(C)[C@H]2O)c(=O)c1`, for which the “Max fall in blood pressure” value was “Not significant”.
Consider `CC1(C)Oc2ccc(C#N)cc2[C@@H](N2CCC/C2=N\C(=O)c2ccncc2)[C@@H]1O`, for which the “Max fall in blood pressure” value was “Not significant”.
`CC1(C)Oc2ccc(C#N)cc2[C@@H](n2cccc(N)c2=O)[C@@H]1O`: the “Max fall in blood pressure” value is “Not significant”.
For `CCOC(=O)c1ccc2c(c1)[C@@H](n1ccccc1=O)[C@H](O)C(C)(C)O2`, the “Max fall in blood pressure” value was “Not significant”.
With `CC1(C)C=C(n2cc(Cl)cc(Cl)c2=O)c2cc(C#N)ccc2O1`, the “Max fall in blood pressure” value was “Not significant”.
Take `CC1(C)C=C(n2ccc3ccccc3c2=O)c2cc(C#N)ccc2O1`: the “Max fall in blood pressure” value is “Not significant”.
For `CC(=O)Oc1cccn([C@@H]2c3cc(C#N)ccc3OC(C)(C)[C@H]2O)c1=O`, the “Max fall in blood pressure” value is “Not significant”.
Same read-out and setting: as for `Cc1csc(-c2ccc3c(c2)C(N2CCCC2=O)[C@H](O)C(C)(C)O3)n1` (some centres not stated), the entry is “Not significant”.
Consider `CC1(C)Oc2ccc([N+](=O)[O-])cc2[C@@H](N2CCCC2=N)[C@@H]1O`, for which the “Max fall in blood pressure” value was “Not significant”.
For the compound `CC1(C)Oc2ccc(C=O)cc2[C@@H](n2ccccc2=O)[C@@H]1O`, the “Max fall in blood pressure” value is “Not significant”.
`O=c1ccccn1C1=CC2(CCCC2)Oc2ccc([N+](=O)[O-])cc21`: the “Max fall in blood pressure” value is “Not significant”.
`CC1(C)Oc2ccc(C#N)cc2C(N2CCC(=O)CC2)[C@@H]1O` (some centres not stated): the “Max fall in blood pressure” value is “Not significant”.
With `CC1(C)Oc2ccc(C#N)cc2[C@@H](n2ccc(OCc3ccccc3)cc2=O)[C@@H]1O`, the “Max fall in blood pressure” value is “Not significant”.
Consider `CC1(C)Oc2ccc(C#N)cc2[C@@H](n2cc(Br)cc(Br)c2=O)[C@@H]1O`, for which the “Max fall in blood pressure” value is “Not significant”.
On the same count and under the same terms, as for `CC1(C)C=C(n2ccccc2=O)c2cc(C(N)=O)ccc2O1`, the entry is “Not significant”; as for `CC1(C)Oc2ccc(/N=C/c3ccc(Cl)cc3Cl)cc2C(N2CCCC2=O)[C@@H]1O` (some centres not stated), “Not significant”; as for `CC1(C)Oc2ccc(-c3nc4cc[nH]cc-4n3)cc2C(N2CCCC2=O)[C@@H]1O` (some centres not stated), “Not significant”.
As to `CC1(C)Oc2ccc(C#N)cc2C(n2cc(Cl)c(=O)c(Cl)c2)[C@@H]1O` (some centres not stated), the “Max fall in blood pressure” value is “Not significant”.
On to `Cc1csc(Nc2ccc3c(c2)C(N2CCCC2=O)[C@H](O)C(C)(C)O3)n1` (some centres not stated), for which the “Max fall in blood pressure” value is “Not significant”.
`O=c1ccccn1[C@@H]1c2cc([N+](=O)[O-])ccc2OC2(CCCC2)[C@H]1O`: the “Max fall in blood pressure” value was “Not significant”.
